Source: PubChem (SRMLSC)
Rows were chosen to be rich in hits. Some 6.6% of all compounds tested hit in one or more screens of this group.
E coli WT exp: growth inhibitors of wild-type E. coli, primary screen, strain BW25113, expanded library, OD600 | 0.15% of 98,000 active | growth inhibition, % at 100 µM | AID 710, 2007 | OD600 absorbance;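 active = growth inhibition above about 50% at one test dose, limit read from the data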;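 note: growth measured after 20 h incubation at 37 °C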
Ecoli tolC: growth inhibitors of E. coli tolC mutant, primary screen, strain BW25113 ΔtolC::kan, 384-well. OD615. growth inhibition, % at 10 µM (by protocol). 2.2% of 65,000 active;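 active = growth inhibition at or above a cutoff equal to the mean over every tested compound plus 3 SD, cut at about 60% in these data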;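 note: growth measured after 20 h incubation at 37 °C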
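Signal: optical density read at 615 nm; Assay system: E. coli ΔtolC::kan strain BW25113; Times: 20 h incubation with compound, 37 °C; Dosing: 10 µM final, single dose.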
PostGolgi yeast: phenotypic screen on post-Golgi transport, primary screen; post-Golgi transport phenotypic cell assay; inhibition, % at 10 µM; 0.9% of 98,000 active;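 note: yeast cells grown in 1536-well plates; yeast grown about 18 h at 30C before absorbance read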
PostGolgi ctrl: growth inhibition of yeast control strain, primary screen, counter-screen for post-Golgi transport modulator project; 5% of 98,000 active; efflux-deficient yeast background strain, growth absorbance A615, 16 h; inhibition, % at 10 µM
HER2 expr 66K: inhibitors of Her2 protein expression, primary screen, SKBR-3 cells, AlphaScreen, 66K library. Receptor tyrosine-protein kinase erbB-2 (Homo sapiens), P04626. SKBR-3 HER2 protein level, 18-24 h; hits give low values. HER2 level % of control, % at 10 µM. 0.69% of 65,000 active. AID 645, 2007;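 active = HER2 level under 5% of the carrier-only control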;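 note: 100% = DMSO carrier and 0% = 500 nM PU-H71 HSP90 inhibitor; lower value means stronger loss of Her2 protein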
Target sequence (P04626 whole entry, looked up): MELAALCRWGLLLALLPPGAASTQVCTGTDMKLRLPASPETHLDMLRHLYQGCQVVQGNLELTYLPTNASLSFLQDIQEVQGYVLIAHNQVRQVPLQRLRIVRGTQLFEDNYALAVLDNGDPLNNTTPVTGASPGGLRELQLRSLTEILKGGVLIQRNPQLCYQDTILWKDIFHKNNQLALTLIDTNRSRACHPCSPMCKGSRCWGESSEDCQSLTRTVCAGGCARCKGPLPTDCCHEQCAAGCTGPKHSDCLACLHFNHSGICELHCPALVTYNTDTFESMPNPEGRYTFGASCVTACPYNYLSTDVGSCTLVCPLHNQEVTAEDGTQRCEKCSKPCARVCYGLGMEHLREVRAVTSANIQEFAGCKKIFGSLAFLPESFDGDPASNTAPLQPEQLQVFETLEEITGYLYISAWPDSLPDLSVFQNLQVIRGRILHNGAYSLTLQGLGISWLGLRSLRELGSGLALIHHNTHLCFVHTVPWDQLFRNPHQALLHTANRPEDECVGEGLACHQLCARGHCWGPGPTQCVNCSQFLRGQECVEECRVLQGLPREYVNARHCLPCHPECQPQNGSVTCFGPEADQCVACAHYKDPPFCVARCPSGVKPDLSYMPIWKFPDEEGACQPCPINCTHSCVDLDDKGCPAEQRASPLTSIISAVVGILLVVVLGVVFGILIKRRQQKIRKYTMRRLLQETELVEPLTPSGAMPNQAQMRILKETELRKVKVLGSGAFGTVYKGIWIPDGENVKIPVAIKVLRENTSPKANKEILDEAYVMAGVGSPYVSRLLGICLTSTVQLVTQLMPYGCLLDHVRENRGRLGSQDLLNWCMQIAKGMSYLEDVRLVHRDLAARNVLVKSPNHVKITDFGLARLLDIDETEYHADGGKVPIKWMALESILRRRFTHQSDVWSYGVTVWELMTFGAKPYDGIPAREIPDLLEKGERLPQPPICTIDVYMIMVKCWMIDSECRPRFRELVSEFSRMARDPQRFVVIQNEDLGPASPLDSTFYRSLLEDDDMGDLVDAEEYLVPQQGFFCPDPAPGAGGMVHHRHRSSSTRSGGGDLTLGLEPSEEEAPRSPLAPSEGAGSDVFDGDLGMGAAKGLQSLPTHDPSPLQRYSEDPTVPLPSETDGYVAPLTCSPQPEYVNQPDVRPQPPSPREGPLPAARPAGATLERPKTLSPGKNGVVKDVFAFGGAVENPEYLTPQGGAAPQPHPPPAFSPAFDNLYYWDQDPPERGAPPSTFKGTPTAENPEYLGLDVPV
* marks the source's active call; other numbers are inactive results. Cut-off read from the data, not from the text of the source, unless noted: active = inhibition above about 30%; inactive = the rest.

What do the screens show for `CN(C)C(=O)c1cc(Cl)ccc1Sc1cc(Cl)ccc1Cl`?
E coli WT exp: 9.0; PostGolgi yeast: -4.2; PostGolgi ctrl: 56.0*

Results for C=CCn1c(O)c(C2=c3ccccc3=NC2=O)sc1=Nc1ccc(O)cc1 ?
Ecoli tolC: 100.0*; HER2 expr 66K: 31.9

How did COC(=O)c1cn(-c2ccccc2)nc1-c1ccncc1 do in these assays?
E coli WT exp: 6.0; PostGolgi yeast: -3.8; PostGolgi ctrl: -1.5

Results for CCOC(=O)CCCc1sc(N)nc1-c1[nH]c(=O)[nH]c1C ?
E coli WT exp: 3.0; Ecoli tolC: -14.1; PostGolgi yeast: 3.3; PostGolgi ctrl: -2.4; HER2 expr 66K: 124.6

What do the screens show for `O=S(=O)(NC1CCCCC1)c1cccc(-c2nnc(-c3ccccc3)o2)c1`?
E coli WT exp: -3.0; Ecoli tolC: 7.3; PostGolgi yeast: 17.2; PostGolgi ctrl: 31.5*; HER2 expr 66K: 121.7

What do the screens show for `O=C(c1ccc(COc2ccccc2Br)o1)N1CCN(c2ccccn2)CC1`?
E coli WT exp: -14.0; PostGolgi yeast: -3.1; PostGolgi ctrl: 34.9*

What do the screens show for `O=C(Nc1ccccc1)Nc1cc(Cl)cc(Cl)c1`?
E coli WT exp: 14.0; PostGolgi yeast: 9.0; PostGolgi ctrl: 55.6*

What do the screens show for `CSc1nc(-c2ccccc2)nn1C(=O)c1ccc(Cl)cc1`?
E coli WT exp: -5.0; PostGolgi yeast: -3.5; PostGolgi ctrl: 12.1

How did O=C(Cn1cnnn1)Nc1ccccc1Cc1ccccc1 do in these assays?
E coli WT exp: 4.0; Ecoli tolC: -17.5; PostGolgi yeast: -0.2; PostGolgi ctrl: 0.0; HER2 expr 66K: 88.7

How did CSc1ccc(S(=O)(=O)Nc2ccc(N3CCOCC3)c(Cl)c2)cc1 do in these assays?
E coli WT exp: -4.0; Ecoli tolC: 100.0*; PostGolgi yeast: -14.9; PostGolgi ctrl: 3.3; HER2 expr 66K: 125.9

How did O=C(c1ccc(C#Cc2ccccc2)o1)N1CCN(c2ccccn2)CC1 do in these assays?
E coli WT exp: -4.0; Ecoli tolC: 47.1; PostGolgi yeast: -1.1; PostGolgi ctrl: 41.5*; HER2 expr 66K: 284.9

How did O=C(Cn1ncc2c1-c1ccccc1OC2)N(Cc1ccco1)C1CCCCC1 do in these assays?
E coli WT exp: 6.0; Ecoli tolC: 37.9; PostGolgi yeast: 0.8; PostGolgi ctrl: 32.4*; HER2 expr 66K: 79.6

What do the screens show for `COc1ccccc1CO/N=C/NC(=O)c1c(OC)ccnc1Oc1ccc(F)cc1`?
E coli WT exp: -11.0; PostGolgi yeast: -29.1; PostGolgi ctrl: 50.6*

How did COc1ccc(OC)c(CC(NC(C)=O)C(=O)NC2CCN(c3nc(C)cc(C)c3C#N)CC2)c1 (configuration not stated) do in these assays?
Ecoli tolC: -14.1; HER2 expr 66K: 84.8

Results for CCCCn1c(N)c(N(CC(C)C)C(=O)CN(C)Cc2cccc(OC)c2)c(=O)[nH]c1=O ?
E coli WT exp: 1.0; PostGolgi yeast: 15.9; PostGolgi ctrl: 22.4

Results for Cn1c2c(c(=O)n(C)c1=O)C1(C(=O)Nc3ccccc31)C(C#N)=C(N)O2 (configuration not stated) ?
E coli WT exp: 3.0; PostGolgi yeast: 0.9; PostGolgi ctrl: 5.1

How did CCOC(=O)c1c(C)oc2c1c(C(c1cccnc1)N1CCOCC1)c(O)c1ccccc12 (configuration not stated) do in these assays?
E coli WT exp: 2.0; PostGolgi yeast: -1.6; PostGolgi ctrl: 37.0*

What do the screens show for `O=C(c1ccco1)N1CCN(c2c(-c3ccccc3)c3cc(Cl)ccc3[nH]c2=O)CC1`?
E coli WT exp: -7.0; Ecoli tolC: 70.0*; PostGolgi yeast: 7.7; PostGolgi ctrl: 28.2; HER2 expr 66K: 95.8

What do the screens show for `CCCC(=O)Nc1ccc2oc(-c3ccc(OC)c(Br)c3)nc2c1`?
E coli WT exp: -10.0; Ecoli tolC: 22.1; PostGolgi yeast: 7.3; PostGolgi ctrl: 6.9; HER2 expr 66K: 73.0

How did CCOC(=O)CSc1n[nH]c(-c2ccco2)n1 do in these assays?
E coli WT exp: 2.0; Ecoli tolC: -9.0; PostGolgi yeast: -3.0; PostGolgi ctrl: 4.4; HER2 expr 66K: 102.6

What do the screens show for `Cc1ccc(-n2nnnc2SCn2nnc3ccccc3c2=O)c(C)c1`?
E coli WT exp: 3.0; PostGolgi yeast: -2.3; PostGolgi ctrl: 19.8

Results for Cc1cc(C)nc(N2CCCC(C(=O)NCCc3cccc(F)c3)C2)n1 (configuration not stated) ?
E coli WT exp: 0.0; Ecoli tolC: 2.1; PostGolgi yeast: -2.2; PostGolgi ctrl: -2.3; HER2 expr 66K: 113.8

Results for CCC(=O)OCCCCCCOc1ccc(C(=O)O)cc1 ?
E coli WT exp: -3.0; PostGolgi yeast: -37.1; PostGolgi ctrl: 8.5

What do the screens show for `N#Cc1c(N2CCN(C(=O)c3ccccc3Cl)CC2)nc(-c2ccccc2)c2c1CCCC2`?
E coli WT exp: -11.0; PostGolgi yeast: 3.1; PostGolgi ctrl: 7.5

Results for O=C(NCc1ccco1)c1ccc2c(c1)C(=O)N(Cc1ccccc1)C2=O ?
E coli WT exp: 4.0; Ecoli tolC: 13.6; PostGolgi yeast: -4.1; PostGolgi ctrl: 44.2*; HER2 expr 66K: 126.3

What do the screens show for `C=CCNc1ncnc2c1[nH]c1ccc(C)cc12`?
E coli WT exp: 82.0*; Ecoli tolC: 90.5*; PostGolgi yeast: 27.0; PostGolgi ctrl: 18.5; HER2 expr 66K: 88.1

What do the screens show for `O=C(NC1CCCCC1)N1CCN(C(=O)c2ccco2)CC1`?
E coli WT exp: 4.0; PostGolgi yeast: 3.0; PostGolgi ctrl: 3.0

How did Cc1cccc(N2CCN(C(=O)C34CC5CC(CC(C5)C3)C4)CC2)c1C do in these assays?
E coli WT exp: -6.0; Ecoli tolC: 63.4*; PostGolgi yeast: -4.1; PostGolgi ctrl: 51.3*; HER2 expr 66K: 183.2

Results for CCCC(=O)N1CCN(S(=O)(=O)c2cc(Cl)ccc2OC)CC1 ?
E coli WT exp: 3.0; Ecoli tolC: -4.0; PostGolgi yeast: 2.9; PostGolgi ctrl: 31.8*; HER2 expr 66K: 83.4

How did CCCn1nc([N+](=O)[O-])c(C(C#N)c2nc3ccccc3s2)c(Cl)c1=O (configuration not stated) do in these assays?
E coli WT exp: -4.0; PostGolgi yeast: 99.8*; PostGolgi ctrl: 55.4*

What do the screens show for `COc1ccc(-c2noc(Cc3ccc(Cl)cc3)n2)cc1OC`?
E coli WT exp: -12.0; Ecoli tolC: 62.8*; PostGolgi yeast: 6.2; PostGolgi ctrl: 25.8; HER2 expr 66K: 108.9

How did COc1ccc(Oc2cn[nH]c2-c2ccc(O)cc2O)cc1 do in these assays?
E coli WT exp: 22.0; Ecoli tolC: 94.4*; PostGolgi yeast: 3.6; PostGolgi ctrl: 7.7; HER2 expr 66K: 100.9

What do the screens show for `Cc1ccc2c(c1)cc(CN(Cc1cccnc1)C(=O)NCc1ccccc1)c1nnnn12`?
E coli WT exp: -8.0; PostGolgi yeast: -5.5; PostGolgi ctrl: 3.6
